Shown are actives, neighbours in structure and some others; about 1.3% of the full set was active somewhere.
Diaph act CS = diaphorase activation or chemical reduction counter-screen. Diaphorase/resazurin coupled assay, resorufin fluorescence, 16 min; stronger effect = higher value; 1 = vehicle wells, 0 = NADH-free wells. activation factor at 20 µM. hit rate 0.005% among 190,000;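 active = diaphorase activity raised at least twofold by the compound at 20 µM; inactive = activation factor below 2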
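Measured by – red resorufin fluorescence at 544/590 nm excitation/emission · Test system – Clostridium kluyveri diaphorase, purified enzyme · Incubation – reaction time 16 min, room temperature · Buffer or medium – 50 mM HEPES pH 7.4 with 4.542 mM MgCl2, 0.005% Tween 20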
G6PDH CS = L. mesenteroides G6PDH inhibition counter-screen; hit rate 0.12% among 200,000; AID 1020; Purified L. mesenteroides G6PDH, diaphorase/resazurin coupled fluorescence, 45 min; inhibition, % at 5 µM; in the data active = inhibition above about 50%
HKDC1 inhibitor = HKDC1 (human) hexokinase inhibition | recombinant HKDC1, G6PDH/diaphorase resazurin coupled fluorescence | inhibition, % at 20 µM | hit rate 0.16% among 340,000 | Q2TB90;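 active = inhibition above about 35% when tested at 20 µM, limit read from the data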;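 also: plate controls were DMSO wells with enzyme for no effect and DMSO wells lacking enzyme for full effect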
Target sequence (Q2TB90 whole entry, looked up): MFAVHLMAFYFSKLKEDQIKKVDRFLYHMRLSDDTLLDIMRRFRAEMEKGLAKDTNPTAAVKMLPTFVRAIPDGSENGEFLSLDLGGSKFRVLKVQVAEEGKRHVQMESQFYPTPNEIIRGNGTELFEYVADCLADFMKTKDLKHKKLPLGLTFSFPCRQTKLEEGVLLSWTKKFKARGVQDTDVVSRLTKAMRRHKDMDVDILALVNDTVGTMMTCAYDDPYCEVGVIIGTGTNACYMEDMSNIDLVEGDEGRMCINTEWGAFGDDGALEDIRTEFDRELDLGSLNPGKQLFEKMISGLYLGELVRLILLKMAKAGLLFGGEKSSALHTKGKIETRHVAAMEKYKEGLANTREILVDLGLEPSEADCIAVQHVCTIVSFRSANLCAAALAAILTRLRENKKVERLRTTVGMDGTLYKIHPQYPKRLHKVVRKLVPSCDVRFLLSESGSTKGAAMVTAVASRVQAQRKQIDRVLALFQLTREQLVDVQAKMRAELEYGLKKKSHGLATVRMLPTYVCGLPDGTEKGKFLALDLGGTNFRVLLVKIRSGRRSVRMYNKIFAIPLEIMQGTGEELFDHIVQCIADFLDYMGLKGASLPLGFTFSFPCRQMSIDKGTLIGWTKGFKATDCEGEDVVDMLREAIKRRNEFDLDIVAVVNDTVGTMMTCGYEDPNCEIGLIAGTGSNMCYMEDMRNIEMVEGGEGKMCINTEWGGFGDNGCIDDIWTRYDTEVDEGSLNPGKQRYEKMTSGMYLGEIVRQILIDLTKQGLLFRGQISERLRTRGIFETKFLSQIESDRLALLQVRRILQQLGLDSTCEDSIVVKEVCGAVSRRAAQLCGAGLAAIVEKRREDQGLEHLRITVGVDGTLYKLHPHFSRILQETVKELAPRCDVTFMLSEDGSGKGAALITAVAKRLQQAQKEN
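Test system: recombinant HKDC1 (HK5) hexokinase enzyme, produced in-house / Doses: 20 µM test compound, 1% DMSO / Timing: 90 min, room temperature / Detection: G6PDH/diaphorase-coupled fluorescence, 1 mM NADP, 100 µM resazurin, 525/613 nm / Control set: DMSO wells with and without enzyme mix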
Diaphorase inh = inhibits diaphorase or chemically oxidizes, flagging diaphorase assay artifacts; AID 1217; inhibition, % at 20 µM; hit rate 0.69% among 190,000; diaphorase resazurin-to-resorufin fluorescence, NADH, 16 min; bacterial (C. kluyveri) enzyme, not human;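 active = primary screen inhibition at 20 µM above a set limit, cut at about 50% in these data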;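 also: plate controls were DMSO with full reaction for no effect and wells lacking NADH for full effect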
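material = Clostridium kluyveri diaphorase enzyme | amount = 0.14 U/mL diaphorase, enzyme working solution | schedule = incubation 16 min, room temperature | detection = fluorescence of resorufin formed from resazurin, Ex 544/Em 590 nm | benchmarks = positive control minus NADH, DMSO neutral control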
PfG6PD inh = PfG6PD (Plasmodium falciparum) enzyme inhibition | PfGluPho enzyme, NADPH resazurin-diaphorase fluorescence | inhibition, % at 20 µM | hit rate 0.78% among 350,000 | AID 504690;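 active = inhibition reaching at least a set limit at 20 µM in the primary screen, cut at about 59% in these data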;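 also: 0% = DMSO wells with substrate and 100% = DMSO wells lacking glucose-6-phosphate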
HKDC1 act conf = HKDC1 (human) activation, single-dose confirmed. shares compounds with HKDC1 inhibitor. recombinant HKDC1, G6PDH/diaphorase resazurin fluorescence; stronger effect = lower value. inhibition, % at 20 µM. hit rate 14% among 740. AID 504708;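 active = inhibition at or below a set negative limit, negative inhibition meaning the enzyme was activated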
* marks the source's active call; other numbers are inactive results; / = no result given.

SMILES	Diaph act CS	G6PDH CS	HKDC1 inhibitor	Diaphorase inh	PfG6PD inh	HKDC1 act conf
COc1cc(C(=O)Oc2c(CN3CCOCC3)cc(Cl)c3cccnc23)cc(OC)c1OC	0.4	38	2	58*	11	/
O=C(O)CSc1cc(NS(=O)(=O)c2ccc(Br)cc2)c2ccccc2c1O	/	/	59*	/	100*	37
COc1ccc(N(C(=O)CCl)C(C(=O)NCCc2ccccc2)c2cccs2)cc1Cl (centres undefined)	1	0	32	4	-1	21
CCCc1nc2oc3c(OC)ncnc3c2c2c1COC(C)(C)C2	0.6	5	37*	37	46	42
COc1ccccc1-c1ccc(Nc2ccc(C(=O)N3CCOCC3)cc2)nn1	0.9	4	8	9	-19	/
NS(=O)(=O)c1ccc(N=Nc2c(=O)[nH]n3c(=O)c4c([nH]c23)CCCC4)cc1	0.6	30	40*	45	26	72
COc1cc(CNn2cn[nH]c2=S)ccc1OCC(=O)NC(C)(C)C	/	/	-5	/	30	/
CCc1nc(N2CCC3(CC2)OCCO3)c2nnn(Cc3ccccc3)c2n1	0.9	5	2	11	7	/
Cc1cc(C)cc(-n2c(N)c(C(=O)Nc3c(C)n(C)n(-c4ccccc4)c3=O)c3nc4ccccc4nc32)c1	0.9	10	38*	12	14	-33
CN(C)CCCNCC(=O)NN(c1ccccc1)c1ccccc1	/	/	-4	/	-9	/
CCN1CCN(c2c(Cl)cccc2NC(=O)c2cc3ccccc3o2)CC1	/	/	-9	/	3	/
Cc1ccccc1OCCCN1C(=O)C(=O)c2cccc(C)c21	0.8	-4	37*	15	36	-6
CCO[C@H]1OC(C(N)=O)=C[C@@H](c2ccc(Br)cc2)[C@@H]1CCCO	0.8	11	-1	18	-11	/
Nc1nonc1-c1nc2ccccc2n1CC(=O)O	0.9	0	-4	8	-5	/
Cc1nc2c(c(=O)c3ccccc3n2C)c(=O)n1-c1ccc(F)cc1	/	/	51*	/	41	53
COc1cccc(C(=O)NCCSc2ccc(F)cc2)c1	0.4	-1	-5	56*	11	/
S=C(NC1CCCC1)N1CCN(c2ccccn2)CC1	0.9	-10	15	8	-6	/
Cc1cc(C)nc(Nc2n[nH]c(-c3ccc(C(C)(C)C)cc3)n2)n1	1.1	8	-51	-6	-31	-21
C=CCn1c(SCC(=O)Nc2sc3c(c2C#N)CCC(C)C3)nc2cc(C(=O)O)ccc2c1=O (centres undefined)	/	/	39*	/	-47	33
Cn1cnc([N+](=O)[O-])c1Sc1ccc(Br)cc1	0.9	-3	-58	6	-7	-7
CCN(CC)Cc1cc(O)c(CN(CC)CC)cc1O	0.5	57*	47*	53*	76*	41
CCCC[n+]1c2ccccc2cc2ccccc21	/	/	42*	/	54	-1
CC(=O)c1ccc(NC(=O)C2CCC(C)NC2=O)cc1 (centres undefined)	1	-1	-5	2	-22	/
CCc1ccc2c(c1)C(NC(C)=O)C(=O)N2CCN1CCOCC1 (centres undefined)	/	/	80*	/	20	57
COc1ccc(C2=CC3=C(Br)C(=O)C(C)(OC(=O)c4ccco4)C(=O)C3=CO2)cc1 (centres undefined)	/	/	42*	/	10	-7
SMILES	Diaph act CS	G6PDH CS	HKDC1 inhibitor	Diaphorase inh	PfG6PD inh	HKDC1 act conf
CCOC(=O)/C=C(\C)Sc1cc(O)c2ccccc2c1O	/	/	57*	/	108*	54
COc1ccccc1/C=C/C(=O)NCC(=O)N/N=C/c1ccccc1	1.1	10	1	-11	-8	/
CC(=NNC(=S)Nc1ccc(C)cc1)c1ccccn1	/	/	-39	/	29	/
Cc1ccc2nc(C)cc(SCC(=O)N/N=C/c3ccco3)c2c1	/	/	2	/	7	/
O=[N+]([O-])c1ccc(COc2ccc(CN3CCOCC3)cc2)cc1	/	/	1	/	-4	/
CCc1nnc(NC(=O)c2cc(Cl)ccn2)s1	/	/	5	/	17	/
COc1ccc(-c2oc(NC(=O)CCl)c(C#N)c2-c2ccc(OC)cc2)cc1	0.8	2	46*	21	-30	21
COc1ccc(CN2C(=O)/C(=C/c3ccc(-c4ccc(Cl)c(C(=O)O)c4)o3)SC2=S)cc1	0.6	1	/	36	/	/
Cc1ccc(NC(=S)NNc2ccc([N+](=O)[O-])cc2S(=O)(=O)Nc2ccccc2C(=O)O)cc1C	0.7	6	7	27	40	/
Cc1cccc(-n2c3nc(=O)[nH]c(=O)c-3cc3cc([N+](=O)[O-])ccc32)c1	0.5	3	42*	53*	31	47
O=S(=O)(NCCSc1ccccn1)c1ccc(Br)cc1	1	11	-5	0	23	/
COc1ccc2c(c1)c(=O)oc1c(C)c(OCc3cc(C(=O)O)oc3C)ccc12	0.5	4	79*	47	-17	11
Cc1cc2cc(CNC(=O)NC3CCCCC3)ccc2n1C	1.1	-23	-2	-6	-14	/
Cc1ccc(N=Nc2ccc(O)c3ncccc23)cc1	0.9	4	-28	5	-26	/
CC(=O)Nc1ccc(Nc2ncnc3c2cnn3-c2ccccc2)cc1	0.9	8	15	7	-3	/
CCn1c(=O)n(CC)c2cc(N3CCCC3)c(NC(=O)c3ccccc3OC)cc21	/	/	-37	/	7	-20
CCOc1cccc(C(=O)Nc2cccc(C(=O)NC(C)(C)C)c2)c1	0.9	22	-12	15	-1	/
Cc1cc(C)cc(OCCNS(=O)(=O)c2cccs2)c1	0.8	5	-7	15	24	/
CSc1nc(SCCO)c2sc3nc(-c4ccco4)c4c(c3c2n1)CC(C)(C)OC4	0.8	13	21	18	34	/
Cc1nn(-c2cccc(Cl)c2)c2nc(-c3ccco3)cc(C(=O)O)c12	0.7	7	2	34	-11	/
CCOC(=O)c1ccc(NC(=O)CSc2ccc(-c3ccccn3)nn2)cc1	/	/	37*	/	47	31
CCC(c1ccccc1)C(CC)c1cc(O)c(O)c(O)c1 (centres undefined)	/	/	42*	/	38	36
CC(=O)c1ccc(NC(=O)c2noc(C)c2[N+](=O)[O-])cc1	/	/	-6	/	-9	/
COc1ccc(NC(=O)C2Cc3ccccc3CN2C(=O)c2ccco2)cc1 (centres undefined)	/	/	-4	/	4	/
CN1CCN(C(=O)c2cnn(-c3ccccc3)c2NC(=O)c2cccs2)CC1	0.8	4	-19	17	-6	/
CSc1nc(-c2ccc(C)cc2)[nH]c1S(=O)(=O)c1ccccc1	0.8	2	-7	19	-5	/
Cc1cc2cc(CCNC(=O)c3ccc(S(=O)(=O)N4CCOCC4)cc3)c(=O)[nH]c2cc1C	0.4	3	41*	58*	32	45
O=S(=O)(/N=C/c1c(O)ccc2ccccc12)c1cccs1	0.7	57*	/	32	/	/

Screens as filed in PubChem.
